Test results published in publication PMC7396962 (Xenobiotica; the fate of foreign compounds in biological …, 2020).

How the values were obtained:
BCRP = biological target: T1, BCRP (Homo sapiens, UniProt Q9UNQ0); experiment: Glucuronide excretion in HeLa1A1 cells with DIPY; type: cell-based; details: CA 10 μM, DIPY 5 or 20 μM
T1 sequence (Q9UNQ0 1-655): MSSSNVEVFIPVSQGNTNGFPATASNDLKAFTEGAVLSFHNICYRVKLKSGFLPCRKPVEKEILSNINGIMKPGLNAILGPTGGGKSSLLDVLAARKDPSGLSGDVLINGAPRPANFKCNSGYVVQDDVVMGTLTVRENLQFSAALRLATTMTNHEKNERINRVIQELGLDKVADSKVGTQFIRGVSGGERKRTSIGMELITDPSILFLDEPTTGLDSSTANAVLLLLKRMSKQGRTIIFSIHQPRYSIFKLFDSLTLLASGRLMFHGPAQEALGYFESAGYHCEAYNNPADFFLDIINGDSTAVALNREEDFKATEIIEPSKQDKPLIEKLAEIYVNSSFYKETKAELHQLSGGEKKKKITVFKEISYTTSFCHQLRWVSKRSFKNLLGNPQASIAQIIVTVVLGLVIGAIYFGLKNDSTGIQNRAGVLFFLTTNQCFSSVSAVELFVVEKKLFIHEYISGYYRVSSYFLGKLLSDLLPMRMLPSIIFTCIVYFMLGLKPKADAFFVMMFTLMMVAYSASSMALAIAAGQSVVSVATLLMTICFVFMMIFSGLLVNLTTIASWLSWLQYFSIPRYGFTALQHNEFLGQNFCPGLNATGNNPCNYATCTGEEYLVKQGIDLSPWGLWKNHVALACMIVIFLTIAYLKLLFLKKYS
Summary of the method: (§1)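 HeLa cells overexpressing UGT1A1 grown in DMEM/10% FBS, seeded 2 × 10^5 cells/well and used near 90% confluence after HBSS washes. Exposed at 37 °C to test compound 10 μM in HBSS with inhibitor 5 or 20 μM or vehicle. Medium sampled at 0.5, 1, 1.5 and 2 h; cells lysed at 2 h in 50% methanol. Excretion rate, CLapp (ER/intracellular concentration) and fmet calculated; triplicate.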

MRPs = experiment: Glucuronide excretion in HeLa1A1 cells with MK571; type: cell-based; details: CA 10 μM, MK571 5 or 20 μM
Summary of the method: as §1

OCCN(CCO)c1nc(N2CCCCC2)c2nc(N(CCO)CCO)nc(N3CCCCC3)c2n1 [DIPY, dipyridamole]
CA-O-glucuronide excretion (BCRP): moderate decrease | fmet values (BCRP): significant decrease | intracellular amounts of glucuronide levels (BCRP): statistical increase

CN(C)C(=O)CCSC(SCCC(=O)O)c1cccc(/C=C/c2ccc3ccc(Cl)cc3n2)c1 (centres unmarked) [MK571]
fmet value (MRPs): significant reduction | intracellular accumulation of glucuronide (MRPs): elevated
